Activity calls are given as the source filed them. The rule behind the calls is not given here.
Tests used:
[1] = organism: Bos taurus; experiment: Inhibition of bovine thymus p56LCK at 10 uM by liquid scintillation counting in presence of [33gammaP]ATP
In short: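 p56lck from bovine thymus; [γ33-P]ATP with polyGT (0.5 mg/mL) substrate; staurosporine reference; liquid scintillation read-out; compounds tested at 10 µM.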

[2] = biological target: T1, Glycogen synthase kinase-3 beta (Homo sapiens, UniProt P49841); experiment: Irreversible inhibition of GSK3-beta mediated phosphorylation measured after careful washes by liquid scintillation counting
T1 sequence (P49841 whole entry, looked up): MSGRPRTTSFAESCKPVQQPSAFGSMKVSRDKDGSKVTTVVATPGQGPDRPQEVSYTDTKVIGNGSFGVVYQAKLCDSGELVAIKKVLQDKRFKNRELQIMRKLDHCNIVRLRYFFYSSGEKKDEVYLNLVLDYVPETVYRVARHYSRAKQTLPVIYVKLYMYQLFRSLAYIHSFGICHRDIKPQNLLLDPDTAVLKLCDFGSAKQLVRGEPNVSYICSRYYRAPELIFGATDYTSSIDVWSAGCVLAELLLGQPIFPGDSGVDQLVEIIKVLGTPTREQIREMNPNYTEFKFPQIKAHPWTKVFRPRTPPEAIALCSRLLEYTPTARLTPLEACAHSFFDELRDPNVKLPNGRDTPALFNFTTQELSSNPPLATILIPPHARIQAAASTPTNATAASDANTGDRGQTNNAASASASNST
In short: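 His-tagged recombinant GSK-3β immobilised on nickel agarose, incubated 20 min at 37 °C with inhibitor, 15 µM ATP, [γ-32P]ATP and GS-1 in Tris/MgCl2/EGTA/EDTA pH 7.5; gel pelleted, washed three times in Tris-MgCl2 buffer, then reassayed 15 min with fresh ATP/GS-1; P81 filter scintillation; activity relative to identically handled control.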

[3] = biological target: Epidermal growth factor receptor (Homo sapiens) (UniProt P00533); experiment: Inhibition of EGFR in human A431 at 10 uM by liquid scintillation counting in presence of [33gammaP]ATP
Epidermal growth factor receptor (Homo sapiens), sequence (P00533 whole entry): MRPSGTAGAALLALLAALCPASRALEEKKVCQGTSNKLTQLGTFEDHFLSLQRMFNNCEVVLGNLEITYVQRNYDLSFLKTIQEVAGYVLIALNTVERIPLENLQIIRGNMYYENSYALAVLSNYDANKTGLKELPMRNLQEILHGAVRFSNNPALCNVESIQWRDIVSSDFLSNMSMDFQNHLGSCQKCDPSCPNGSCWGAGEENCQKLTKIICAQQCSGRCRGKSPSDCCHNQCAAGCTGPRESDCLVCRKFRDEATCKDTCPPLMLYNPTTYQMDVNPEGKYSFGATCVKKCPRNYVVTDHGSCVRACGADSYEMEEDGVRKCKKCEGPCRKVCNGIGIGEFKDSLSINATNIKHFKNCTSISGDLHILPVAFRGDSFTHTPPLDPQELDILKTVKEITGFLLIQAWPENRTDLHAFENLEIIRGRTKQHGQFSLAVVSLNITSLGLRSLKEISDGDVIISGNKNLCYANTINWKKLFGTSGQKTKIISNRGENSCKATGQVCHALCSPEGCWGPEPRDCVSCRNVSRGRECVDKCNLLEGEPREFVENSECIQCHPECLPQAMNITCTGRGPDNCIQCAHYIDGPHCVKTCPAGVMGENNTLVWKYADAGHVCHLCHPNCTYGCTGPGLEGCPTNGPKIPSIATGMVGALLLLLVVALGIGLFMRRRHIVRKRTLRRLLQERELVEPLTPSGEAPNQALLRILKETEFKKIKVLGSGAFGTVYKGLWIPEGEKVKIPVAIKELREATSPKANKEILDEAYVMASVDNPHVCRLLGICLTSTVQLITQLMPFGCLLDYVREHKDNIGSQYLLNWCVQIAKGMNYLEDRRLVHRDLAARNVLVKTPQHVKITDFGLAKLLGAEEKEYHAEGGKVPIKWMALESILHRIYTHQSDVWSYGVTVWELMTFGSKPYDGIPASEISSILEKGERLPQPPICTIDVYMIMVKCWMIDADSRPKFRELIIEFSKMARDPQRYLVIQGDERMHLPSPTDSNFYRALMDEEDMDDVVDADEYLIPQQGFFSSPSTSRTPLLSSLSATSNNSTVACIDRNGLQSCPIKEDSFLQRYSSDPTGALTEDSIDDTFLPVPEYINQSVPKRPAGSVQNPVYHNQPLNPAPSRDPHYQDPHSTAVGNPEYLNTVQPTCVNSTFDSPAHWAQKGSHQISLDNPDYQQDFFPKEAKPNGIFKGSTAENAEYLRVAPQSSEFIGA
In short: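 EGFR kinase from A-431 cells; substrate [γ33-P]ATP plus poly GAT (0.48 mg/mL); PD 153035 reference; product measured by liquid scintillation; compounds at 10 µM.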

[4] = tested on: 5-HT (non-selective) serotonin receptor (Rattus norvegicus); experiment: Inhibition of [3H]serotonine binding to non-selective 5-HT serotoninergic receptor in rat cerebral cortex at 10 uM
[5] = biological target: D(2) dopamine receptor (Homo sapiens) (UniProt P14416); experiment: Displacement of [3H]spiperone from human recombinant dopamine D2 receptor expressed in CHO cells at 10 uM; format: cell-based
D(2) dopamine receptor (Homo sapiens), sequence (P14416 whole entry): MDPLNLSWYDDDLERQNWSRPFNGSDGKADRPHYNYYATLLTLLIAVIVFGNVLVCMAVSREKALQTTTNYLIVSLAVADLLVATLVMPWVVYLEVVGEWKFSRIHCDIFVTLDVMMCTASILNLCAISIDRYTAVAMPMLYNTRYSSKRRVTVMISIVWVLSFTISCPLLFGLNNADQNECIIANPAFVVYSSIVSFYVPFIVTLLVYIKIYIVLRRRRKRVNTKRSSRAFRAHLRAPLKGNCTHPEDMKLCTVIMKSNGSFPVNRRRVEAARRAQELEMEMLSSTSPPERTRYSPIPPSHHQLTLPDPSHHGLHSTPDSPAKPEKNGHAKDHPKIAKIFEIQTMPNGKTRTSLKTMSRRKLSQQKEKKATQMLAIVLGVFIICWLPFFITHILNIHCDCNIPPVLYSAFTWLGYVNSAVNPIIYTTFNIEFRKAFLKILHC
In short: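 Human recombinant D2 receptor expressed in CHO cells; [3H]spiperone ligand at 0.3 nM; (+)-buctaclamol as reference compound.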

[6] = biological target: Insulin receptor (Homo sapiens) (UniProt P06213); experiment: Inhibition of human recombinant IR at 10 uM by liquid scintillation counting in presence of [33gammaP]ATP
In short: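 Human recombinant insulin receptor kinase; [γ33-P]ATP plus poly GT (0.03 mg/mL); staurosporine reference; liquid scintillation detection; 10 µM compound.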

[7] = organism: Rattus norvegicus; experiment: Displacement of [3H]cystisine from alpha-BGTX insensitive nicotinic acetylcholine receptor in rat cerebral cortex at 10 uM; format: tissue-based
[8] = biological target: Glycogen synthase kinase-3 beta (Mus musculus) (UniProt Q9WV60); experiment: Inhibition of GSK-3-beta-mediated tau phosphorylation in mouse granule cerebellar neurons cells after 16 hrs by Western blot
Glycogen synthase kinase-3 beta (Mus musculus), sequence (Q9WV60 whole entry, looked up): as the sequence (P49841 whole entry, looked up) above, with T390P, T392A, A400T, T402A counted along it
In short: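 Cerebellar granule neurons from P6 mice, plated on poly-L-lysine and grown 48 h in serum-free neurobasal/B-27 with 12.5 mM KCl; compounds 0.5–25 µM; LiCl 10 mM positive control with excess myo-inositol; lysates blotted with PHF-1 and Tau-1, normalised to β-actin, densitometry; mean of three experiments, control = 100 r.u.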

[9] = biological target: T1, Glycogen synthase kinase-3 beta; experiment: Noncompetitive inhibition of GSK3-beta by double-reciprocal plotting in presence of increasing ATP
In short: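 Lineweaver-Burk analysis with ATP varied 6.5–100 µM and inhibitor 1–2 µM, GS-1 fixed at 15 µM; 20 min [γ-32P] incorporation into GS-1, V as pmol phosphate/20 min.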

[10] = tested on: N2a; experiment: Induction of neurite growth in mouse Neuro2a cells at 2 uM after 16 hrs by phase-contrast photography; format: functional, cell-based
In short: (§1)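 Neuro2A mouse neuroblastoma cells grown in DMEM with 10% heat-inactivated FCS, 2 mM glutamine and antibiotics; compounds added in serum-containing medium for 16 h; control received DMSO; neurite/cytoplasmic extensions scored by phase-contrast photography.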

[11] = biological target: Tyrosine-protein kinase ABL1 (Mus musculus) (UniProt P00520); experiment: Inhibition of mouse recombinant Abl expressed in Escherichia coli at 10 uM by fluorescence polarization
Tyrosine-protein kinase ABL1 (Mus musculus), sequence (P00520 whole entry): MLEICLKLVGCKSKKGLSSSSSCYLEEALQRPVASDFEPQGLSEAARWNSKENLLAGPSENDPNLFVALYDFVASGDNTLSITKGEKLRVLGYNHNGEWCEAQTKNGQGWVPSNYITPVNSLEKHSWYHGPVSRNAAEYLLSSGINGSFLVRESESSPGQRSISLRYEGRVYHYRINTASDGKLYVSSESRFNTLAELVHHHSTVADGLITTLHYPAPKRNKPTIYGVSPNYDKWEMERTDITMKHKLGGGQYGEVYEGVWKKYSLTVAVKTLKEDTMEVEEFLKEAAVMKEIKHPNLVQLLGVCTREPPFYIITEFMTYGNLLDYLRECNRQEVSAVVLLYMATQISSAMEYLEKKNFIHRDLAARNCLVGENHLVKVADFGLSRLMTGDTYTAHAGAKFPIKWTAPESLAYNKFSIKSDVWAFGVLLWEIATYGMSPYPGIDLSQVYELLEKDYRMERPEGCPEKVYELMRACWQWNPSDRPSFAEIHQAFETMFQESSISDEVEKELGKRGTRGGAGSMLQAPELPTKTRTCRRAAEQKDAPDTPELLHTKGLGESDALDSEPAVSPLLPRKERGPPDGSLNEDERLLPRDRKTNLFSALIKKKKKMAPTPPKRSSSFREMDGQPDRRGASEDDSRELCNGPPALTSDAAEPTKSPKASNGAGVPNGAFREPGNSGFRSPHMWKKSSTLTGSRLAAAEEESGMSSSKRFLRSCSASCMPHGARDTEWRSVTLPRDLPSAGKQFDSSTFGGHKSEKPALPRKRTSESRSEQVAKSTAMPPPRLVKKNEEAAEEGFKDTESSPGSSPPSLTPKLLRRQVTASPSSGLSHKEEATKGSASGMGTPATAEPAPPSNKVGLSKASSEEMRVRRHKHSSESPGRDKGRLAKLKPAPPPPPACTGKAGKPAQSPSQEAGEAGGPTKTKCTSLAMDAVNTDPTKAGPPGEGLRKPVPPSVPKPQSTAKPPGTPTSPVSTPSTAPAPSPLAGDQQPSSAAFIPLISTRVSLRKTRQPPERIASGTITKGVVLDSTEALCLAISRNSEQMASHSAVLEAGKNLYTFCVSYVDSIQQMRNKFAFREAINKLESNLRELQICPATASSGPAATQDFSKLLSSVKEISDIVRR

[12] = biological target: Dual specificity mitogen-activated protein kinase kinase 1 (Oryctolagus cuniculus) (UniProt P29678); experiment: Inhibition of rabbit recombinant MEK1 expressed in Escherichia coli at 10 uM by liquid scintillation counting in presence of [33gammaP]ATP
Dual specificity mitogen-activated protein kinase kinase 1 (Oryctolagus cuniculus), sequence (P29678 whole entry): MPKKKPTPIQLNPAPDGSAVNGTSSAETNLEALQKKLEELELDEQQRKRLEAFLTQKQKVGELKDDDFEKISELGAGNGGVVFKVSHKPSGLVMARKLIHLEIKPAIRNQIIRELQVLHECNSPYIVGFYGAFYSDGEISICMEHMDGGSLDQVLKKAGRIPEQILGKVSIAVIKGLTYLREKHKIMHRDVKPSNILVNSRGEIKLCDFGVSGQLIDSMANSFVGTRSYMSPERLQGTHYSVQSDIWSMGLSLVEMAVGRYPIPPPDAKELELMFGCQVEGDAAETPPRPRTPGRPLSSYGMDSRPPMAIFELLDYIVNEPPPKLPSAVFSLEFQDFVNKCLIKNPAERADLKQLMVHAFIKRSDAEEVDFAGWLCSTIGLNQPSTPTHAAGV
In short: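 Rabbit recombinant MEK1 from E. coli; ATP plus unactivated MAP kinase (0.01 mg/mL) as substrate; staurosporine reference; liquid scintillation detection; 10 µM.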

[13] = biological target: T1, Glycogen synthase kinase-3 beta; experiment: Noncompetitive inhibition of GSK3-beta by double-reciprocal plotting in presence of 15 uM ATP
In short: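 Double-reciprocal kinetics: GS-1 varied 6.5–100 µM with inhibitor 1–2 µM at fixed 15 µM ATP; [γ-32P] filter assay, V as pmol phosphate/20 min; each point mean of three experiments.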

[14] = organism: Rattus norvegicus; experiment: Inhibition of rat recombinant MAPK at 10 uM by liquid scintillation counting in presence of [33gammaP]ATP
In short: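 Rat recombinant ERK42 MAP kinase expressed in E. coli; [γ33-P]ATP with MBP (0.5 mg/mL); staurosporine reference; liquid scintillation read-out; 10 µM compound.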

[15] = biological target: Glutamate NMDA receptor (Rattus norvegicus) (UniProt P35439+Q00959+Q00960+Q00961+Q62645+Q8VHN2+Q9R1M7); experiment: Displacement of [3H]CGP39653 from NMDA receptor in rat cerebral cortex at 10 uM; format: tissue-based
[16] = organism: Rattus norvegicus; experiment: Displacement of [3H]cystisine from alpha-BGTX sensitive nicotinic acetylcholine receptor in rat cerebral cortex; format: tissue-based; set-up: concentration or dose not given beside the values; conditions: concentration not given here
[17] = Displacement of [3H]QNB from muscarinic receptor at 10 uM
[18] = organism: Rattus norvegicus; experiment: Displacement of [3H]AMPA from AMPA receptor in rat cerebral cortex at 10 uM; format: tissue-based
[19] = organism: Rattus norvegicus; experiment: Inhibition of rat CAM2 at 10 uM by liquid scintillation counting in presence of [33gammaP]ATP
In short: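 CaM kinase II from rat brain; [γ33-P]ATP plus autocamtide-2 (5 µM); staurosporine reference; labelled autocamtide-2 counted by liquid scintillation; compounds at 10 µM.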

[20] = biological target: D(3) dopamine receptor (Homo sapiens) (UniProt P35462); experiment: Displacement of [3H]spiperone from human recombinant dopamine D3 receptor expressed in CHO cells at 10 uM; format: cell-based
D(3) dopamine receptor (Homo sapiens), sequence (P35462 whole entry): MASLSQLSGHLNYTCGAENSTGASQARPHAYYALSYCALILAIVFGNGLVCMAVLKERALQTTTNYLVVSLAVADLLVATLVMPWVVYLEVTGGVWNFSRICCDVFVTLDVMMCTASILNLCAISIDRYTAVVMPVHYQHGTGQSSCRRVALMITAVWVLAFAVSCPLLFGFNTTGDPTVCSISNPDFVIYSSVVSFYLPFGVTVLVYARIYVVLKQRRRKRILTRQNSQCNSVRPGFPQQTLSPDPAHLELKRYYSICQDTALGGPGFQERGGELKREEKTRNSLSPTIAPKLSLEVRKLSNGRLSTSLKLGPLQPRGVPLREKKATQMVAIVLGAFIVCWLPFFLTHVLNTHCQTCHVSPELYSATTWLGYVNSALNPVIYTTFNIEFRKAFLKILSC
In short: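 Human recombinant D3 receptor from CHO cells; [3H]spiperone 0.3 nM as ligand; (+)-buctaclamol reference compound.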

[21] = biological target: T2, Alpha-2A adrenergic receptor (Rattus norvegicus) (UniProt P22909); experiment: Displacement of [3H]RX821002 from alpha2 adrenoceptor in rat cerebral cortex at 10 uM; format: tissue-based
T2 sequence (whole entry): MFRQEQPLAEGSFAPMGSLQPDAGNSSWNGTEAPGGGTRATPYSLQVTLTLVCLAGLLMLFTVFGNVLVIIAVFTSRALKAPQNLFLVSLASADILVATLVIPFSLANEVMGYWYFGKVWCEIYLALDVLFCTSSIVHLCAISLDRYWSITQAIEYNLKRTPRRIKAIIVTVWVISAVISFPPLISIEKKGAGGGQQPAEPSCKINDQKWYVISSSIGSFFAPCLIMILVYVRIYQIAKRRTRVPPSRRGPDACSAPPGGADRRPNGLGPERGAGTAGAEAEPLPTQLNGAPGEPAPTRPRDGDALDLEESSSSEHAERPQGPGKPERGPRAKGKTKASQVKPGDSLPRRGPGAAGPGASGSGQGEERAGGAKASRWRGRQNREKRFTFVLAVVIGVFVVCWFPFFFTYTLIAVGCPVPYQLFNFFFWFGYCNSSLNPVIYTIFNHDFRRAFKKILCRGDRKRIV
In short: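 Rat cerebral cortex source; [3H]RX 821002 ligand at 0.5 nM; yohimbine as reference compound; non-selective alpha-2 site.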

[22] = biological target: Proto-oncogene tyrosine-protein kinase Src (Homo sapiens) (UniProt P12931); experiment: Inhibition of Src at 10 uM
Proto-oncogene tyrosine-protein kinase Src (Homo sapiens), sequence (P12931 2-536 limits assumed): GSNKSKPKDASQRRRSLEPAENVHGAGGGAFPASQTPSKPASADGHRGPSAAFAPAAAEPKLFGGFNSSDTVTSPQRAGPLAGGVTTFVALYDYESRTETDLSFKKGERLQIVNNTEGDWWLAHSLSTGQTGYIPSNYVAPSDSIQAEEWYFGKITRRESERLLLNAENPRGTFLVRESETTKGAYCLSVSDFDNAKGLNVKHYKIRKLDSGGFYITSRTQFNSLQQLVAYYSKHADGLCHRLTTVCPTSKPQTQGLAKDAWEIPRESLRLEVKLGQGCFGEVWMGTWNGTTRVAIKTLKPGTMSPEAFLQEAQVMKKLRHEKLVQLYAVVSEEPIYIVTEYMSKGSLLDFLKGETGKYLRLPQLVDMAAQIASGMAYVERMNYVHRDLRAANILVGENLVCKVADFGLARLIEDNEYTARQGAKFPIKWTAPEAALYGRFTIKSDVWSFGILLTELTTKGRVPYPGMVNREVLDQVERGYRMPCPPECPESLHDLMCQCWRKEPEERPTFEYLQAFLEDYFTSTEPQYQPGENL

[23] = tested on: N2a; experiment: Induction of neurite growth in mouse Neuro2a cells at 0.2 uM after 16 hrs by phase-contrast photography; format: functional, cell-based; in short: as §1

Row | SMILES | inhibition [1] | Activity [2] | inhibition [3] | inhibition [4] | inhibition [5] | inhibition [6] | inhibition [7] | Activity [8] | inhibition [9] | inhibition [11] | inhibition [12] | inhibition [14] | inhibition [15] | inhibition [16] | inhibition [17] | inhibition [18] | inhibition [19] | inhibition [20] | inhibition [21] | inhibition [22] | also measured
1 | O=C(CCl)c1c(Br)sc(Cl)c1Cl | 33% | Active | < 10% | < 10% | 31% | < 10% | < 10% | Active | Active | < 10% | < 10% | < 10% | 13% | < 10% | < 10% | < 10% | < 10% | < 10% | < 10% | 26% | Activity [10]: Active; inhibition [13]: Active
2 | O=C(CCl)c1cc(Br)c(Br)s1 | < 10% | Active | < 10% | < 10% | < 10% | < 10% | < 10% |  |  | < 10% | < 10% | < 10% | < 10% | < 10% | < 10% | < 10% | < 10% | < 10% | < 10% | 69% | 
3 | O=C(CCl)c1csc(C(=O)CCl)c1 | 49% |  | 16% | < 10% | < 10% | 12% | < 10% | Active | Active | < 10% | < 10% | < 10% | < 10% | < 10% | < 10% | 25% | 21% | < 10% | 10% | 94% | Activity [23]: Active; inhibition [13]: Active
